Measurements from different studies.
Each line is one published result; the experiments were not run side by side.
HTR1D: 5-hydroxytryptamine receptor 1D (HTR1D, Homo sapiens, UniProt P28221)
ALOX5: Polyunsaturated fatty acid 5-lipoxygenase (ALOX5, Homo sapiens, UniProt P09917)
Dipeptidyl peptidase 8: Dipeptidyl peptidase 8 (Homo sapiens, UniProt Q6V1X1)

Structure (SMILES)	target	effect on	mode	method	measurement	value
COc1ccc(C(=O)CCN2CCN(c3ccccc3OC)CC2)cc1	HTR1D	ligand displacement		radioligand	Ki	0.062 µM
COC[C@H]1OC(=O)c2coc3c2[C@@]1(C)C1=C(C3=O)[C@@H]2CCC(=O)[C@@]2(C)C[C@H]1OC(C)=O	TGF-beta receptor type-2 (TGFBR2, Homo sapiens, UniProt P37173)	cell-free assay		competition with immobilised ligand	Kd	> 10 µM
COc1cc(Nc2ncc(F)c(Nc3ccc4c(n3)NC(=O)C(C)(C)O4)n2)cc(OC)c1OC	ALOX5	enzyme activity	inhibitor		IC50	5.01 µM
C[C@H](N)Cn1ncc2ccc3c(c21)CCCO3	HTR1D	ligand displacement		radioligand	Ki	6.9 µM
CC(C)Cc1ccc([C@@H](C)C(=O)O)cc1	Histone acetyltransferase KAT2B (KAT2B, Homo sapiens, UniProt Q92831)	enzyme activity	inhibitor	mobility shift	IC50	~6000 µM
CCCCCc1cc(O)c2c(c1)OC(C)(CCC=C(C)C)C=C2 (stereo not shown)	ALOX5	enzyme activity	inhibitor		IC50	1.6 µM
Fc1ccc2onc(C3CCNCC3)c2c1	Sodium-dependent serotonin transporter (Slc6a4, Rattus norvegicus, UniProt P31652)	ligand displacement		radioligand	Ki	> 10 µM
CSCC[C@H](NC(=O)[C@H](Cc1c[nH]c2ccccc12)NC(=O)CNC(=O)[C@H](Cc1ccc(O)cc1)NC(=O)[C@H](C)NC(=O)[C@@H](CCC(=O)O)NC(=O)CN1CCN(CC(=O)O)CCN(CC(=O)O)CCN(CC(=O)O)CC1)C(=O)N[C@@H](CC(=O)O)C(=O)N(C)[C@@H](Cc1ccccc1)C(N)=O	Gastrin/cholecystokinin type B receptor (Rattus norvegicus, UniProt P30553)	ligand displacement		radioligand	IC50	0.0226 µM
CC[C@H]1NC(=O)[C@@H]2CSC(=N2)[C@@H](Cc2ccccc2)N(C)C(=O)[C@@H]2CCCN2C(=O)[C@H](C(C)C)N(C)C(=O)[C@H](Cc2ccccc2)OC(=O)[C@H](C)[C@@H](C)NC(=O)[C@@H]([C@@H](C)O)NC(=O)[C@@H](CC(C)C)N(C)C(=O)[C@@H]2CSC1=N2	Dipeptidyl peptidase 8	enzyme activity	inhibitor		IC50	11.5 µM
O=C(NO)c1ccccc1	Histone deacetylase 6, CD2 (hdac6, Danio rerio, UniProt F8W4B7)	enzyme activity	inhibitor	fluorescence	IC50	3.42 µM
CCOc1ccccc1N1CCN(Cc2coc3ccccc3c2=O)CC1	HTR1D	ligand displacement		radioligand	Ki	0.633 µM
CC(C)C[C@@H]1C(=O)N[C@H]([C@@H](C)O)C(=O)N[C@H](C)[C@@H](C)C(=O)O[C@@H](Cc2ccccc2)C(=O)N(C)[C@@H](C(C)C)C(=O)N2CCC[C@H]2C(=O)N(C)[C@H](Cc2ccccc2)C2=N[C@@H](CS2)C(=O)N[C@H](C)C2=N[C@@H](CS2)C(=O)N1C	Dipeptidyl peptidase 8	enzyme activity	inhibitor		IC50	16.6 µM
COc1ccccc1N1CCN(Cc2coc3ccc(C)cc3c2=O)CC1	HTR1D	ligand displacement		radioligand	Ki	0.464 µM
Cn1cc(-c2cc(F)cc(N3CCn4c(cc5c4CCCC5)C3=O)c2CO)cc(Nc2ccc(N3CCN(C4COC4)CC3)cn2)c1=O	Tyrosine-protein kinase Yes (YES1, Homo sapiens, UniProt P07947)	enzyme activity	inhibitor	FRET	Ki	0.637 µM
CC(C)S[C@@H]1O[C@H](CO)[C@H](O)[C@H](O)[C@H]1O	Beta-galactosidase (lacZ, Escherichia coli K-12, UniProt P00722)	enzyme activity	inhibitor	fluorescence	Ki	36 µM
Cc1cccc(N2CCN(Cc3coc4ccc(Cl)cc4c3=O)CC2)c1C	HTR1D	ligand displacement		radioligand	Ki	0.546 µM
